Source: ChEMBL document CHEMBL4152188, “Design, synthesis and biological evaluation of C(4) substituted monobactams as antibacterial agents against multidrug-resistant Gram-negative bacteria” (Eur J Med Chem, 2018)

Columns and labels:
Assay type in all cases: functional
Escherichia coli [1] = assay: Antibacterial activity against extended-spectrum beta-lactamase producing Escherichia coli isolate 209285 after 18 hrs in presence of BPL by CLSI broth microdilution method; conditions: isolate 209285, 18 h
How it was run: (§1)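 CLSI broth microdilution against clinical isolates (ESBL E. coli, KPC-2 MDR K. pneumoniae, IMP-4 MDR P. aeruginosa; five per species). Iron limitation: Mueller-Hinton broth supplemented with 16 mg/liter 2,2'-bipyridyl to complex iron and induce iron uptake systems. Read-out: MIC.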

Pseudomonas aeruginosa [2] = assay: Antibacterial activity against IMP-4 producing Pseudomonas aeruginosa isolate 209471 after 18 hrs in presence of BPL by CLSI broth microdilution method; conditions: isolate 209471, 18 h; how it was run: as §1
Klebsiella pneumoniae [3] = assay: Selectivity index, ratio of MIC for against KPC-2 producing Klebsiella pneumoniae isolate 212423 to MIC for against KPC-2 producing Klebsiella pneumoniae isolate 212423 in presence of BPL
Klebsiella pneumoniae [4] = assay: Selectivity index, ratio of MIC for against KPC-2 producing Klebsiella pneumoniae isolate 209632 to MIC for against KPC-2 producing Klebsiella pneumoniae isolate 209632 in presence of BPL
Klebsiella pneumoniae [5] = assay: Antibacterial activity against KPC-2 producing Klebsiella pneumoniae isolate 209632 after 18 hrs by CLSI broth microdilution method; conditions: isolate 209632, 18 h
Klebsiella pneumoniae [6] = assay: Antibacterial activity against KPC-2 producing Klebsiella pneumoniae isolate 212423 after 18 hrs in presence of BPL by CLSI broth microdilution method; conditions: isolate 212423, 18 h; how it was run: as §1
Pseudomonas aeruginosa [7] = assay: Antibacterial activity against IMP-4 producing Pseudomonas aeruginosa isolate 207272 after 18 hrs by CLSI broth microdilution method; conditions: isolate 207272, 18 h
Escherichia coli [8] = assay: Antibacterial activity against extended-spectrum beta-lactamase producing Escherichia coli isolate 106342 after 18 hrs by CLSI broth microdilution method; conditions: isolate 106342, 18 h
Klebsiella pneumoniae [9] = assay: Antibacterial activity against KPC-2 producing Klebsiella pneumoniae isolate 212229 after 18 hrs in presence of BPL by CLSI broth microdilution method; conditions: isolate 212229, 18 h; how it was run: as §1
Pseudomonas aeruginosa [10] = assay: Selectivity index, ratio of MIC for against IMP-4 producing Pseudomonas aeruginosa isolate 207272 to MIC for against IMP-4 producing Pseudomonas aeruginosa isolate 207272 in presence of BPL
Klebsiella pneumoniae [11] = assay: Antibacterial activity against KPC-2 producing Klebsiella pneumoniae isolate 209632 after 18 hrs in presence of BPL by CLSI broth microdilution method; conditions: isolate 209632, 18 h; how it was run: as §1
Pseudomonas aeruginosa [12] = assay: Antibacterial activity against IMP-4 producing Pseudomonas aeruginosa isolate 208247 after 18 hrs in presence of BPL by CLSI broth microdilution method; conditions: isolate 208247, 18 h; how it was run: as §1
Escherichia coli [13] = assay: Antibacterial activity against Escherichia coli isolate 210737 after 18 hrs in presence of BPL by CLSI broth microdilution method; conditions: isolate 210737, 18 h; how it was run: as §1
Pseudomonas aeruginosa [14] = assay: Selectivity index, ratio of MIC for against IMP-4 producing Pseudomonas aeruginosa isolate 209471 to MIC for against IMP-4 producing Pseudomonas aeruginosa isolate 209471 in presence of BPL
Escherichia coli [15] = assay: Selectivity index, ratio of MIC for against Escherichia coli isolate 210737 to MIC for Escherichia coli isolate 210737 in presence of BPL
Pseudomonas aeruginosa [16] = assay: Selectivity index, ratio of MIC for against IMP-4 producing Pseudomonas aeruginosa isolate 209321 to MIC for against IMP-4 producing Pseudomonas aeruginosa isolate 209321 in presence of BPL
Escherichia coli [17] = assay: Antibacterial activity against extended-spectrum beta-lactamase producing Escherichia coli isolate 208687 after 18 hrs by CLSI broth microdilution method; conditions: isolate 208687, 18 h
Escherichia coli [18] = assay: Selectivity index, ratio of MIC for against extended-spectrum beta-lactamase producing Escherichia coli isolate 106342 to MIC for extended-spectrum beta-lactamase producing Escherichia coli isolate 106342 in presence of BPL
Pseudomonas aeruginosa [19] = assay: Selectivity index, ratio of MIC for against IMP-4 producing Pseudomonas aeruginosa isolate 212886 to MIC for against IMP-4 producing Pseudomonas aeruginosa isolate 212886 in presence of BPL
Escherichia coli [20] = assay: Selectivity index, ratio of MIC for against extended-spectrum beta-lactamase producing Escherichia coli isolate 209285 to MIC for extended-spectrum beta-lactamase producing Escherichia coli isolate 209285 in presence of BPL
Klebsiella pneumoniae [21] = assay: Antibacterial activity against KPC-2 producing Klebsiella pneumoniae isolate 209735 after 18 hrs by CLSI broth microdilution method; conditions: isolate 209735, 18 h
Klebsiella pneumoniae [22] = assay: Antibacterial activity against KPC-2 producing Klebsiella pneumoniae isolate 209735 after 18 hrs in presence of BPL by CLSI broth microdilution method; conditions: isolate 209735, 18 h; how it was run: as §1
Pseudomonas aeruginosa [23] = assay: Antibacterial activity against IMP-4 producing Pseudomonas aeruginosa isolate 207272 after 18 hrs in presence of BPL by CLSI broth microdilution method; conditions: isolate 207272, 18 h; how it was run: as §1
Escherichia coli [24] = assay: Antibacterial activity against extended-spectrum beta-lactamase producing Escherichia coli isolate 208687 after 18 hrs in presence of BPL by CLSI broth microdilution method; conditions: isolate 208687, 18 h; how it was run: as §1
Escherichia coli [25] = assay: Antibacterial activity against extended-spectrum beta-lactamase producing Escherichia coli isolate 209285 after 18 hrs by CLSI broth microdilution method; conditions: isolate 209285, 18 h
Pseudomonas aeruginosa [26] = assay: Antibacterial activity against IMP-4 producing Pseudomonas aeruginosa isolate 209321 after 18 hrs in presence of BPL by CLSI broth microdilution method; conditions: isolate 209321, 18 h; how it was run: as §1
Pseudomonas aeruginosa [27] = assay: Antibacterial activity against IMP-4 producing Pseudomonas aeruginosa isolate 212886 after 18 hrs in presence of BPL by CLSI broth microdilution method; conditions: isolate 212886, 18 h; how it was run: as §1
Escherichia coli [28] = assay: Antibacterial activity against Escherichia coli isolate 210737 after 18 hrs by CLSI broth microdilution method; conditions: isolate 210737, 18 h
Klebsiella pneumoniae [29] = assay: Antibacterial activity against KPC-2 producing Klebsiella pneumoniae isolate 212423 after 18 hrs by CLSI broth microdilution method; conditions: isolate 212423, 18 h
Escherichia coli [30] = assay: Antibacterial activity against extended-spectrum beta-lactamase producing Escherichia coli isolate 212648 after 18 hrs in presence of BPL by CLSI broth microdilution method; conditions: isolate 212648, 18 h; how it was run: as §1
Klebsiella pneumoniae [31] = assay: Antibacterial activity against KPC-2 producing Klebsiella pneumoniae isolate 212232 after 18 hrs by CLSI broth microdilution method; conditions: isolate 212232, 18 h
Escherichia coli [32] = assay: Selectivity index, ratio of MIC for against extended-spectrum beta-lactamase producing Escherichia coli isolate 208687 to MIC for extended-spectrum beta-lactamase producing Escherichia coli isolate 208687 in presence of BPL
Escherichia coli [33] = assay: Antibacterial activity against extended-spectrum beta-lactamase producing Escherichia coli isolate 212648 after 18 hrs by CLSI broth microdilution method; conditions: isolate 212648, 18 h
Klebsiella pneumoniae [34] = assay: Selectivity index, ratio of MIC for against KPC-2 producing Klebsiella pneumoniae isolate 212232 to MIC for against KPC-2 producing Klebsiella pneumoniae isolate 212232 in presence of BPL
Pseudomonas aeruginosa [35] = assay: Selectivity index, ratio of MIC for against IMP-4 producing Pseudomonas aeruginosa isolate 208247 to MIC for against IMP-4 producing Pseudomonas aeruginosa isolate 208247 in presence of BPL
Klebsiella pneumoniae [36] = assay: Selectivity index, ratio of MIC for against KPC-2 producing Klebsiella pneumoniae isolate 212229 to MIC for against KPC-2 producing Klebsiella pneumoniae isolate 212229 in presence of BPL
Pseudomonas aeruginosa [37] = assay: Antibacterial activity against IMP-4 producing Pseudomonas aeruginosa isolate 209321 after 18 hrs by CLSI broth microdilution method; conditions: isolate 209321, 18 h
Pseudomonas aeruginosa [38] = assay: Antibacterial activity against IMP-4 producing Pseudomonas aeruginosa isolate 212886 after 18 hrs by CLSI broth microdilution method; conditions: isolate 212886, 18 h
Klebsiella pneumoniae [39] = assay: Antibacterial activity against KPC-2 producing Klebsiella pneumoniae isolate 212232 after 18 hrs in presence of BPL by CLSI broth microdilution method; conditions: isolate 212232, 18 h; how it was run: as §1
Escherichia coli [40] = assay: Antibacterial activity against extended-spectrum beta-lactamase producing Escherichia coli isolate 106342 after 18 hrs in presence of BPL by CLSI broth microdilution method; conditions: isolate 106342, 18 h; how it was run: as §1
Klebsiella pneumoniae [41] = assay: Selectivity index, ratio of MIC for against KPC-2 producing Klebsiella pneumoniae isolate 209735 to MIC for against KPC-2 producing Klebsiella pneumoniae isolate 209735 in presence of BPL
Escherichia coli [42] = assay: Selectivity index, ratio of MIC for against extended-spectrum beta-lactamase producing Escherichia coli isolate 212648 to MIC for extended-spectrum beta-lactamase producing Escherichia coli isolate 212648 in presence of BPL
Pseudomonas aeruginosa [43] = assay: Antibacterial activity against IMP-4 producing Pseudomonas aeruginosa isolate 208247 after 18 hrs by CLSI broth microdilution method; conditions: isolate 208247, 18 h
Klebsiella pneumoniae [44] = assay: Antibacterial activity against KPC-2 producing Klebsiella pneumoniae isolate 212229 after 18 hrs by CLSI broth microdilution method; conditions: isolate 212229, 18 h
Pseudomonas aeruginosa [45] = assay: Antibacterial activity against IMP-4 producing Pseudomonas aeruginosa isolate 209471 after 18 hrs by CLSI broth microdilution method; conditions: isolate 209471, 18 h

CC(=O)OC[C@@H]1[C@H](NC(=O)/C(=N\OC(c2cc(=O)c(O)cn2O)C(C)C)c2csc(N)n2)C(=O)N1S(=O)(=O)O (stereo not given in full)
0.5 µg/mL: MIC (Escherichia coli [1]) | MIC (Escherichia coli [13]) | MIC (Escherichia coli [28]) | MIC (Escherichia coli [30]) | MIC (Klebsiella pneumoniae [39])
2 µg/mL: MIC (Klebsiella pneumoniae [5]) | MIC (Klebsiella pneumoniae [21]) | MIC (Klebsiella pneumoniae [29]) | MIC (Klebsiella pneumoniae [44])
4: Selectivity Index (Escherichia coli [32])
2: Selectivity Index (Klebsiella pneumoniae [3]) | Selectivity Index (Klebsiella pneumoniae [4]) | Selectivity Index (Pseudomonas aeruginosa [14]) | Selectivity Index (Escherichia coli [20]) | Selectivity Index (Klebsiella pneumoniae [36]) | Selectivity Index (Klebsiella pneumoniae [41]) | Selectivity Index (Escherichia coli [42])
1 µg/mL: MIC (Klebsiella pneumoniae [6]) | MIC (Escherichia coli [8]) | MIC (Klebsiella pneumoniae [9]) | MIC (Klebsiella pneumoniae [11]) | MIC (Escherichia coli [17]) | MIC (Klebsiella pneumoniae [22]) | MIC (Escherichia coli [25]) | MIC (Escherichia coli [33]) | MIC (Escherichia coli [40])
16 µg/mL: MIC (Pseudomonas aeruginosa [27])
64 µg/mL: MIC (Pseudomonas aeruginosa [12]) | MIC (Pseudomonas aeruginosa [23]) | MIC (Pseudomonas aeruginosa [26]) | MIC (Pseudomonas aeruginosa [37]) | MIC (Pseudomonas aeruginosa [43]) | MIC (Pseudomonas aeruginosa [45])
0.25 µg/mL: MIC (Escherichia coli [24])
8 µg/mL: MIC (Klebsiella pneumoniae [31])
> 64 µg/mL: MIC (Pseudomonas aeruginosa [7]) | MIC (Pseudomonas aeruginosa [38])
1: Selectivity Index (Escherichia coli [15]) | Selectivity Index (Pseudomonas aeruginosa [16]) | Selectivity Index (Escherichia coli [18]) | Selectivity Index (Pseudomonas aeruginosa [35])
32 µg/mL: MIC (Pseudomonas aeruginosa [2])
>4: Selectivity Index (Pseudomonas aeruginosa [19])
16: Selectivity Index (Klebsiella pneumoniae [34])
>1: Selectivity Index (Pseudomonas aeruginosa [10])
